# Experiments:
# [1] = biological target: human topo IIβ (Homo sapiens, UniProt Q02880); test: Human topo IIβ-mediated decatenation assay; type: biochemical
# [2] = biological target: T1, human topo IIα (Homo sapiens, UniProt P11388); test: Human topoisomerase IIα-mediated cleavage assay; type: biochemical; settings: 7.8-125 μM
# [3] = biological target: T1, human topo IIα; test: Human topo IIα competitive cleavage assay; type: biochemical; settings: in the presence of 50 μM etoposide
# [4] = tested on: wheatgerm topo I; test: Wheatgerm topo I unwinding assay; type: biochemical, wheat germ; settings: 7.8, 15.6, 31.25, 125 μM
# Procedure, shortened: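 Wheat germ topo I plasmid unwinding run in duplicate at 7.8, 15.6, 31.25 and 125 µM test compound, with the intercalator m-AMSA as positive control.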
# [5] = biological target: human topo II (Homo sapiens, UniProt P11388); test: Competitive ATPase assay; type: biochemical; settings: IC50 versus ATP concentration
# Sequence of human topo II (P11388 whole entry): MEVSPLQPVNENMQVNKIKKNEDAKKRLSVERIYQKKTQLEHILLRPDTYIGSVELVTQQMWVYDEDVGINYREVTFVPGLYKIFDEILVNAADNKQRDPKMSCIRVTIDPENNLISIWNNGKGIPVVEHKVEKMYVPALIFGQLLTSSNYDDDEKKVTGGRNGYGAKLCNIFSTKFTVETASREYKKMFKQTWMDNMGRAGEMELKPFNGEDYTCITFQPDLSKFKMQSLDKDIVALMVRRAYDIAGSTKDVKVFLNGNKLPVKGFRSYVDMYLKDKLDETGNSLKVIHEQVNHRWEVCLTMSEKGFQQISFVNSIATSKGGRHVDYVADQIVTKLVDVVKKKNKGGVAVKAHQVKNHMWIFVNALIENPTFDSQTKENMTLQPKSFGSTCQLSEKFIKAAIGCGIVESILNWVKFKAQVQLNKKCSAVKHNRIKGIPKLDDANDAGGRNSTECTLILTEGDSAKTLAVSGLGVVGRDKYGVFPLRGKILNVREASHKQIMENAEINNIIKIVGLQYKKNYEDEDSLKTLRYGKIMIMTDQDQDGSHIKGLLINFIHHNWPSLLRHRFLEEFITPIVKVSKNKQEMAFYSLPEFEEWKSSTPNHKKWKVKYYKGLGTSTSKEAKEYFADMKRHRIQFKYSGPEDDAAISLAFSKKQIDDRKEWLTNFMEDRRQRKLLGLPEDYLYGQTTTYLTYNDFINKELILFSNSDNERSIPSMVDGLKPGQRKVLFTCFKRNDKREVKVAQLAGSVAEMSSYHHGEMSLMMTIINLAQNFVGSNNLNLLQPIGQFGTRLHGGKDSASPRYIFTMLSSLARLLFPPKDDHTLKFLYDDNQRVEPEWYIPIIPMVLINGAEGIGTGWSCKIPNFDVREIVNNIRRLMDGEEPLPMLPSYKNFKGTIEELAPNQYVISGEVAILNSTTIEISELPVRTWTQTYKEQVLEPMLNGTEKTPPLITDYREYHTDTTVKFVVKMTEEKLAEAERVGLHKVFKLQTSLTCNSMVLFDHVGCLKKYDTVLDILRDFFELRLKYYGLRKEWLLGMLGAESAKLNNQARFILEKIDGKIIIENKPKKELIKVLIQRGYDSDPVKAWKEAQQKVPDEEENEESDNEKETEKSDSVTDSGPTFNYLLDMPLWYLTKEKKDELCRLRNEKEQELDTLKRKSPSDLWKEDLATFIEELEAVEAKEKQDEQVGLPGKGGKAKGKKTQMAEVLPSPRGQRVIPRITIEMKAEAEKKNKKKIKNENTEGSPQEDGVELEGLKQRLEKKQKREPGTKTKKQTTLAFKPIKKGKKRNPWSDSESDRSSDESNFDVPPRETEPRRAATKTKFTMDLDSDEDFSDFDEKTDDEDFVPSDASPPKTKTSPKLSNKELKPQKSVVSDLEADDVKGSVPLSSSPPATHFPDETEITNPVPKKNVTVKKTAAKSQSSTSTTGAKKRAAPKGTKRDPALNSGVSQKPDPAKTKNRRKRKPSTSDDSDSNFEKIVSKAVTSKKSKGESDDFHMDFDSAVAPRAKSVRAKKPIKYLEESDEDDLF
# Procedure, shortened: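 NADH-coupled ATPase (pyruvate kinase/lactate dehydrogenase, phosphoenolpyruvate) with human topo II at 14 nM final and linear pBR322. Buffer was 20 mM Tris-HCl, 5 mM Mg acetate, 125 mM K acetate, 2 mM DTT, pH 7.9. Compound in DMSO went in before enzyme, then a 10–15 min OD340 pre-run. ATP was added at varying concentrations and OD340 followed for up to 30 min at 37 °C, in duplicate. Hydrolysis rates vs ATP gave IC50 at each ATP level.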
# [6] = biological target: ATPase domain of topo IIα (Homo sapiens, UniProt P11388); test: 1H STD NMR experiments; type: binding; settings: protein:ligand ratio 1:100
# Procedure, shortened: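 Runs were at 600 MHz, 25 °C, with a 100 ms T₁ρ filter. On-resonance saturation was at −0.727 ppm and off-resonance at 30 ppm. Saturation was 0.5 or 1 s depending on compound, with relaxation delay 4 or 1.5 s. Epitope maps come from STD amplification factors.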
# [7] = Solubility as observed during preparation for assays; type: physicochemical
# [8] = tested on: NCI-60 human cancer cell lines; test: NCI-60 screening, whole panel; type: cell-based; settings: 10 µM
# [9] = biological target: B-Raf (Homo sapiens, UniProt P15056); test: KinaseProfiler kinase activity assay; type: biochemical
# Sequence of B-Raf (P15056 whole entry): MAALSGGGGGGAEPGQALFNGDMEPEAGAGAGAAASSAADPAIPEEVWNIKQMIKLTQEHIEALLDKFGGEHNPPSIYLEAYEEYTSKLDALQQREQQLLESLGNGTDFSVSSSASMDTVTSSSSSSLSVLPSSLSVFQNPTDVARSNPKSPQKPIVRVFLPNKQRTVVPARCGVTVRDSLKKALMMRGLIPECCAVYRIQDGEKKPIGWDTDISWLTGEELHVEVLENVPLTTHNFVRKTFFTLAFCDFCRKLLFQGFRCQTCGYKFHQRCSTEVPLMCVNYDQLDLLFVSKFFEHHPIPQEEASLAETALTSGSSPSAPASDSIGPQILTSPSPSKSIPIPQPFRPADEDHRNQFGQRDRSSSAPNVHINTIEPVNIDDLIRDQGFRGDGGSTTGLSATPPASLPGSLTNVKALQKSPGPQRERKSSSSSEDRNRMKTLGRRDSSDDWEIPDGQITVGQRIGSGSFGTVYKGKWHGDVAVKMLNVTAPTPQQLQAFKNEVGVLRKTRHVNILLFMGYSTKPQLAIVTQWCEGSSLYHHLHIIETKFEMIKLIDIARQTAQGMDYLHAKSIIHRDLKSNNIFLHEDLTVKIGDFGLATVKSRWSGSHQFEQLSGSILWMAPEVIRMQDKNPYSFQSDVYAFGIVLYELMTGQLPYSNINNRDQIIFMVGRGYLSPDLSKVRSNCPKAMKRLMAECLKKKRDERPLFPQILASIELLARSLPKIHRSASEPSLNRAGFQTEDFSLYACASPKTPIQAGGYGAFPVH
# Procedure, shortened: (§1)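 Radiometric kinase assay of test compound at 10 µM, added first from a 50× DMSO stock with no pre-incubation. Kinase was diluted in 45 mM TRIS, 0.4 mM EGTA, 18 mM DTT, 0.02 % Triton X-100, 1 mM sodium orthovanadate, 1 mM β-glycerophosphate, 2 % glycerol. Solvent wells (2 % DMSO) gave 100 % activity. Staurosporine blank wells defined 0 % activity.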
# [10] = biological target: CDK1/cyclinB (Homo sapiens, UniProt P06493); test: KinaseProfiler kinase activity assay; type: biochemical
# Procedure, shortened: (§2)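 Radiometric kinase activity assay. Test compound was made as a 50× stock in 100 % DMSO and added first to 10 µM, with no pre-incubation before reaction start. Kinase was prepared in 20 mM MOPS, 1 mM EDTA, 0.01 % Brij-35, 5 % glycerol, 0.1 % β-mercaptoethanol, 1 mg/mL BSA. Full-activity wells had 2 % DMSO without compound. Blank wells with staurosporine set 0 % activity.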
# [11] = biological target: cKit (Homo sapiens, UniProt P10721); test: KinaseProfiler kinase activity assay; type: biochemical
# Procedure, shortened: as §2
# [12] = biological target: c-RAF (Homo sapiens, UniProt P04049); test: KinaseProfiler kinase activity assay; type: biochemical
# Procedure, shortened: as §1
# [13] = biological target: EGFR (Homo sapiens, UniProt P00533); test: KinaseProfiler kinase activity assay; type: biochemical
# Procedure, shortened: as §2
# [14] = biological target: FGFR1 (Homo sapiens, UniProt P11362); test: KinaseProfiler kinase activity assay; type: biochemical
# Procedure, shortened: as §2
# [15] = biological target: FGFR3 (Homo sapiens, UniProt P22607); test: KinaseProfiler kinase activity assay; type: biochemical
# Procedure, shortened: as §2
# [16] = biological target: Flt1 (Homo sapiens, UniProt P17948); test: KinaseProfiler kinase activity assay; type: biochemical
# Sequence of Flt1 (P17948 27-1338): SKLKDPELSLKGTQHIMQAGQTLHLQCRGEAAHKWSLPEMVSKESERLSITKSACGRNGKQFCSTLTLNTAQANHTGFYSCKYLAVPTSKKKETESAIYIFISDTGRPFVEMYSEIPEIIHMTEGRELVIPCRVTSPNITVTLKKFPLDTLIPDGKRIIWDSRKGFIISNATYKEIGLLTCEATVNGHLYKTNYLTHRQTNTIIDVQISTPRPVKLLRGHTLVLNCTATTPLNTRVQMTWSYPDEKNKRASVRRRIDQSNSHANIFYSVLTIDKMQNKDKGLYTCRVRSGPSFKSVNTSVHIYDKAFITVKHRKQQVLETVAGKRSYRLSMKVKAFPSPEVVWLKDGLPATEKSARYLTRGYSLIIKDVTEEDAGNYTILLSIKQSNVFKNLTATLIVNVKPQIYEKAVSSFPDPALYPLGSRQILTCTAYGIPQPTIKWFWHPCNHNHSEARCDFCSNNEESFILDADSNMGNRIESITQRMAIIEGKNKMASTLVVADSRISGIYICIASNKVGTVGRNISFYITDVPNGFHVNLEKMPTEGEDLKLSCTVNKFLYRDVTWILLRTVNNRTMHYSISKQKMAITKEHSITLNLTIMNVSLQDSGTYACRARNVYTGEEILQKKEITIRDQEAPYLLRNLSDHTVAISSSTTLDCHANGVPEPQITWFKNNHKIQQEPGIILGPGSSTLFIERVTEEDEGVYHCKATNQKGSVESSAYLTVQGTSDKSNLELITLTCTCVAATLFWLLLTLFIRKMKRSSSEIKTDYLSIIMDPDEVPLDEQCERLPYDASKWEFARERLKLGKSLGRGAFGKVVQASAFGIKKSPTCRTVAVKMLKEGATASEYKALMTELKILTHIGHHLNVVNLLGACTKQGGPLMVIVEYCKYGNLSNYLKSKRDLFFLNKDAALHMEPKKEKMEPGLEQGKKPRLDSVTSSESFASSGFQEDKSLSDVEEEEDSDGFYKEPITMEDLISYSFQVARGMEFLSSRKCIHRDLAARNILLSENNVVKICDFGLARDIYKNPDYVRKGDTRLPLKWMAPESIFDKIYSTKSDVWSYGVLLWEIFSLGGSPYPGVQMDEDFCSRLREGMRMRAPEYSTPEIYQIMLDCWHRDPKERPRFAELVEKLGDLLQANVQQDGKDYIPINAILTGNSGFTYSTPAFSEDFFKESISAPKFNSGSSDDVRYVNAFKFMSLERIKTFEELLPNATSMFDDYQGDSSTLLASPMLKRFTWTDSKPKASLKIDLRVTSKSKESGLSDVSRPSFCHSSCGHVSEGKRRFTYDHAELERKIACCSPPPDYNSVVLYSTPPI
# [17] = biological target: Flt3 (Homo sapiens, UniProt P36888); test: KinaseProfiler kinase activity assay; type: biochemical
# [18] = biological target: Fms (Homo sapiens, UniProt P07333); test: KinaseProfiler kinase activity assay; type: biochemical
# Sequence of Fms (P07333 20-972): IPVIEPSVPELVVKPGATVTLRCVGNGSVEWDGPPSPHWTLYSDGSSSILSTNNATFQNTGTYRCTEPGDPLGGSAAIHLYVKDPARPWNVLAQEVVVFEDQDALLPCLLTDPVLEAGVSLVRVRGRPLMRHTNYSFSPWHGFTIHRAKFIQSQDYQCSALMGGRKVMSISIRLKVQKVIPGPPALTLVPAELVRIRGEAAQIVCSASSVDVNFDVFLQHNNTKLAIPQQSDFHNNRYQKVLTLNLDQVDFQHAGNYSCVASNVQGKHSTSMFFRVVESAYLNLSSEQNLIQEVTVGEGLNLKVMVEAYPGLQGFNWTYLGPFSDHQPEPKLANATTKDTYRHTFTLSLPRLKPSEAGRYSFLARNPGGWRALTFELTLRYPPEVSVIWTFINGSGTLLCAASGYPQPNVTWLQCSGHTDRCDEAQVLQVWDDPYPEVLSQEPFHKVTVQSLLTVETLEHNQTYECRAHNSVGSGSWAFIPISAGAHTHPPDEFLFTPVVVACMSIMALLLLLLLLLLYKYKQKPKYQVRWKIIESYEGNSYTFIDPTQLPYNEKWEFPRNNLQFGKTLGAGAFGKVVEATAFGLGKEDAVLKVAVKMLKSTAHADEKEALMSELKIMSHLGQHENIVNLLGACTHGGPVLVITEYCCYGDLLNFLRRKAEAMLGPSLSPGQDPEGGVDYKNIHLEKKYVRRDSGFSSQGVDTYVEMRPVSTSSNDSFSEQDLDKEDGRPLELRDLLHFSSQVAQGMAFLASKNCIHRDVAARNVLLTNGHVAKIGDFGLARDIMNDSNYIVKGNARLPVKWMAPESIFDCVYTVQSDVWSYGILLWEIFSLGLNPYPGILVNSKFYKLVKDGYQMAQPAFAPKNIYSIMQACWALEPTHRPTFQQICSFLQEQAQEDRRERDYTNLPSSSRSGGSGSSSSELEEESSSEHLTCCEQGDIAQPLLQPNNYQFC
# [19] = biological target: IGF-1R (Homo sapiens, UniProt P08069); test: KinaseProfiler kinase activity assay; type: biochemical
# [20] = biological target: JAK2 (Homo sapiens, UniProt O60674); test: KinaseProfiler kinase activity assay; type: biochemical
# [21] = biological target: MEKK3 (Homo sapiens, UniProt Q99759); test: KinaseProfiler kinase activity assay; type: biochemical
# Procedure, shortened: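 Kinase was prepared in 50 mM HEPES, 1 mM EDTA, 10 mM DTT, 0.01 % Brij-35. Activity was measured radiometrically with 10 µM test compound added first from a 50× DMSO stock, without pre-incubation. Activity is expressed relative to 2 % DMSO control wells (100 %) and staurosporine blank wells (0 %).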
# [22] = biological target: PDGFRα (Homo sapiens, UniProt P16234); test: KinaseProfiler kinase activity assay; type: biochemical
# Procedure, shortened: as §2
# [23] = biological target: PKA (Homo sapiens, UniProt P17612); test: KinaseProfiler kinase activity assay; type: biochemical
# Procedure, shortened: as §2
# [24] = biological target: PKBα (Homo sapiens, UniProt P31749); test: KinaseProfiler kinase activity assay; type: biochemical
# Sequence of PKBα (P31749 whole entry): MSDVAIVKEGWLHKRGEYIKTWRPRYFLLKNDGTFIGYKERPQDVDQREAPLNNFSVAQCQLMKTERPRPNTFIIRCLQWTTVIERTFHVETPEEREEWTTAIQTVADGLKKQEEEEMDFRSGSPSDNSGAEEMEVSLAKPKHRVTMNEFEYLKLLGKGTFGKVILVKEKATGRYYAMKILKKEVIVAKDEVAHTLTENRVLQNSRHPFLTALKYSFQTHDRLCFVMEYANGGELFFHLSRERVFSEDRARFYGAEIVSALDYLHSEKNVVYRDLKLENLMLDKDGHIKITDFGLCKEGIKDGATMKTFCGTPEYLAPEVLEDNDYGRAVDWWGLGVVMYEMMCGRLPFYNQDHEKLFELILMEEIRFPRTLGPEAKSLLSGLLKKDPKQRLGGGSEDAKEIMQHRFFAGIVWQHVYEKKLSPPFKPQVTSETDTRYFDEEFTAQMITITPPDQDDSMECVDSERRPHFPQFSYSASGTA
# Procedure, shortened: as §2
# [25] = biological target: Ret (Homo sapiens, UniProt P07949); test: KinaseProfiler kinase activity assay; type: biochemical
# Procedure, shortened: as §2
# [26] = biological target: Src(1-530) (Homo sapiens, UniProt P12931); test: KinaseProfiler kinase activity assay; type: biochemical
# Procedure, shortened: as §2
# [27] = biological target: ATM (Homo sapiens, UniProt Q13315); test: KinaseProfiler kinase activity assay; type: biochemical
# Procedure, shortened: (§3)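 Radiometric activity assay with 10 µM test compound, added first from a 50× stock in 100 % DMSO, with no compound–kinase pre-incubation. Full activity came from 2 % DMSO wells without compound. The 0 % baseline came from a reference inhibitor: KU55933 for ATM, PI-103 for DNA-PK.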
# [28] = biological target: DNA-PK (Homo sapiens, UniProt P78527); test: KinaseProfiler kinase activity assay; type: biochemical
# Procedure, shortened: as §3
# [29] = tested on: panel of 20 human protein kinases; test: KinaseProfiler, whole panel; type: biochemical; settings: 10 µM
# T1 sequence (P11388 whole entry): as the sequence (P11388 whole entry) above
smiles,measurement,setting,value
"O=c1nc(SCc2cc(F)cc(C(F)(F)F)c2)nc(SCc2ccc3sccc3c2)[nH]1 [Compound 24, 6-((Benzo[b]thiophen-5-ylmethyl)thio)−4-((3-fluoro-5-(trifluoromethyl)benzyl)thio)−1,3,5-triazin-2(1H)-one]",IC50,[1],9.9 ± 0.4 µM
same,linear plasmid in the cleavage assay (in words),[2],a low level of linear plasmid was detected at 15.6 μM and above
same,linear product in the competitive cleavage assay (in words),[3],appeared to reduce the linear product of the etoposide-topoIIα cleavage complex at lower concentrations
same,unwinding / intercalation (in words),[4],inhibitors rather than intercalators
same,mode of inhibition with respect to ATP (in words),[5],no noticeable decrease in IC50 values
same,interaction with the ATPase domain of topo IIα by STD NMR (in words),[6],confirmed the interaction
same,solubility (in words),[7],more soluble compared to the benzyl-substituted analogues
same,cytotoxic activity in NCI-60 (in words),[8],marginal cytotoxicity in several leukemia cell lines
same,activity at 10 µM,[9],93%
same,activity at 10 µM,[10],124%
same,activity at 10 µM,[11],99%
same,activity at 10 µM,[12],110%
same,activity at 10 µM,[13],100%
same,activity at 10 µM,[14],90%
same,activity at 10 µM,[15],92%
same,activity at 10 µM,[16],93%
same,activity at 10 µM,[17],93%
same,activity at 10 µM,[18],77%
same,activity at 10 µM,[19],92%
same,activity at 10 µM,[20],107%
same,activity at 10 µM,[21],87%
same,activity at 10 µM,[22],106%
same,activity at 10 µM,[23],86%
same,activity at 10 µM,[24],105%
same,activity at 10 µM,[25],91%
same,activity at 10 µM,[26],127%
same,activity at 10 µM,[27],86%
same,activity at 10 µM,[28],83%
same,inhibition of the panel of 20 human protein kinases (in words),[29],no significant inhibitory effect was observed
